Test results reported in article PMC6531046 (Bioorganic & medicinal chemistry, 2019).
“Also recorded” adds a separate entry of the source.

Columns and labels:
[1] = test system: T. b. brucei Lister 427 cells; experiment: T. brucei cell viability analysis; assay type: cell-based, Trypanosoma brucei brucei; details: IC50 mammalian cells / IC50 T. brucei
In short: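 Index is mammalian-cell IC50 divided by T. brucei IC50. Parasite arm: bloodstream-form Lister 427 in HMI-9/10% FBS, 37°C, 7.5% CO2; 5,000 cells, compound with 0.1% DMSO, 48 h; MTS 3 h, A490. Mammalian arm: HEK293 or RAW264.7 in RPMI1640/10% FBS, 3000 cells seeded 24 h, compound 48 h; MTT 3 h, A570. Quadruplicates normalized, dose–response fitted.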

[2] = target: tubulin (Trypanosoma brucei rhodesiense, UniProt P04106+P04107); experiment: Tubulin polymerization in T. brucei cells; assay type: cell-based; details: 12 h treatment, different doses, western blot vs DMSO
Sequence of tubulin (P04107 whole entry): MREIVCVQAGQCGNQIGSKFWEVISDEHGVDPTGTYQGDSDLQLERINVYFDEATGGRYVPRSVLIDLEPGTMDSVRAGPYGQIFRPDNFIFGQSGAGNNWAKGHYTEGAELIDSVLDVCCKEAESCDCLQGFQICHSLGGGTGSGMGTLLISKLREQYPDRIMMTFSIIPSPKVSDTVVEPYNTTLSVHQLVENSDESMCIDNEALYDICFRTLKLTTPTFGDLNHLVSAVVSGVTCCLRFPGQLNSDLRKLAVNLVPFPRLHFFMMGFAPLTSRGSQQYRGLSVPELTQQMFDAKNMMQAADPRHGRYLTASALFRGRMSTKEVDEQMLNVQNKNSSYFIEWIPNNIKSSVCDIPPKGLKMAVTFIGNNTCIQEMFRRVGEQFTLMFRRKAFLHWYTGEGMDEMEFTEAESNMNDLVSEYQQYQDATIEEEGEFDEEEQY
Sequence of tubulin (P04106 whole entry): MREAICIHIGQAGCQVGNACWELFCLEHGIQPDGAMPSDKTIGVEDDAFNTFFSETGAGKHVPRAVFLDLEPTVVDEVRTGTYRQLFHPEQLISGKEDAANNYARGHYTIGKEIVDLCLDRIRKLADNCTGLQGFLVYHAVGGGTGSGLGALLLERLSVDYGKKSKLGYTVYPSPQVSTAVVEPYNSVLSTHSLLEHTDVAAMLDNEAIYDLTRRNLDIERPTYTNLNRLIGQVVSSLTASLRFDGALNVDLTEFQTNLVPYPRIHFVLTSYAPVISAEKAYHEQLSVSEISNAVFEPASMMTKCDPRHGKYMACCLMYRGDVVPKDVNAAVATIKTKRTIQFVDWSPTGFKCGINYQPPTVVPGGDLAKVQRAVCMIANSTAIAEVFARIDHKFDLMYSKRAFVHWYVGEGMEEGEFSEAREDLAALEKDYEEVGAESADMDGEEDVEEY
In short: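 Bloodstream-form T. b. brucei Lister 427 (HMI-9, 10% FBS, 37°C, 7.5% CO2) treated 12 h with varying doses in 0.5% DMSO; washed in TDB with protease inhibitors, lysed 5 min at 4°C in Pipes pH 6.8/EGTA/MgCl2/0.15% Triton X-100/glycerol; 15,000 g 30 min spin separated soluble (non-polymerized) supernatant from pellet, RIPA-boiled (polymerized). Equal cell-equivalent fractions blotted with anti-tubulin antibody.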

[3] = test system: T. b. brucei Lister 427 cells; details: earlier study, cited from earlier work

| Compound | selectivity index (mammalian cell line not given) [1] | effect on tubulin polymerization in T. brucei cells [2] | selectivity index ([3]; IC50 human cell growth / IC50 T. brucei cell growth) | IC50 to inhibit trypanosomal cell proliferation [3] [nM] |
| --- | --- | --- | --- | --- |
| CCS(=O)(=O)Nc1ccc(NC(=O)c2ccc(Cl)c([N+](=O)[O-])c2)cc1Cl [Compound 39, 4-Chloro-N-(3-Chloro-4-(Ethylsulfonamido)-Phenyl)-3-Nitrobenzamide] | below 50 |  |  |  |
| CCS(=O)(=O)Nc1ccc(NC(=O)c2cc(C(F)(F)F)cc(C(F)(F)F)c2)cc1Cl [Compound 40, N-(3-Chloro-4-(Ethylsulfonamido)Phenyl)-3,5-Bis(Trifluoromethyl)Benzamide] | below 50 |  |  |  |
| Cc1cc(NC(=O)c2cc(C(F)(F)F)cc(C(F)(F)F)c2)ccc1NS(C)(=O)=O [Compound 5, N-(4-(Methylsulfonamido)-3-Methylphenyl)-3,5-Bis(Trifluoromethyl)Benzamide] | above 50 | profound effect on tubulin function; also recorded: decreased the amount of polymerized tubulin in a dose-dependent manner; also recorded: inhibit the tubulin polymerization in T. brucei cells |  |  |
| N#Cc1ccc(C(=O)Nc2ccc(NS(=O)(=O)C(F)(F)F)c(F)c2)cc1 [Compound 57, 4-Cyano-N-(3-Fluoro-4-(Trifluoromethylsulfonamido)Phenyl)Benzamide] |  | decreased the amount of polymerized tubulin in a dose-dependent manner; also recorded: inhibit the tubulin polymerization in T. brucei cells |  |  |
| Cc1cc(NC(=O)c2cc(C(F)(F)F)cc(C(F)(F)F)c2)ccc1NS(=O)(=O)C(F)(F)F [Compound 15, N-(3-Methyl-4-Trifluoromethanesulfonylamino-Phenyl)-3,5-Bis-Trifluoromethyl-Benzamide] |  |  | around 7000 | 70 |
